From ChEMBL document CHEMBL1955823, “Imidazo[1,2-a]pyrazines as novel PI3K inhibitors” (Bioorg Med Chem Lett, 2012)

Legend:
[1] = target: T1, Serine/threonine-protein kinase 4 (Homo sapiens) (UniProt Q13043); assay: Inhibition of MST1 at 5 to 10 uM
T1 sequence (whole entry): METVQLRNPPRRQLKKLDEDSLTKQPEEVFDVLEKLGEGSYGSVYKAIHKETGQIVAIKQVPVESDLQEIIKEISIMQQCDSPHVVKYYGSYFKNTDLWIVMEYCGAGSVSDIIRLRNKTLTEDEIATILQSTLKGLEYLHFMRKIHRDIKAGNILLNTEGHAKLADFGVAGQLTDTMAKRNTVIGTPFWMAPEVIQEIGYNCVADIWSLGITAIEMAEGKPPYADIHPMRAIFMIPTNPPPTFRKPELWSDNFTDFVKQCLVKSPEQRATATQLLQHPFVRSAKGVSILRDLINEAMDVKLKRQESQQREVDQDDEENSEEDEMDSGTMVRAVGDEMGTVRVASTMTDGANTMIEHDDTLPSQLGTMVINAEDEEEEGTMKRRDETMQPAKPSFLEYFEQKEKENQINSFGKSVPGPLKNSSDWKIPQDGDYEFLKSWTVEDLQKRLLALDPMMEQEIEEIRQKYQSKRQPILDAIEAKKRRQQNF

[2] = target: T2, Inhibitor of nuclear factor kappa-B kinase subunit beta (Homo sapiens) (UniProt O14920); assay: Inhibition of IKK-beta at 5 to 10 uM
T2 sequence (whole entry): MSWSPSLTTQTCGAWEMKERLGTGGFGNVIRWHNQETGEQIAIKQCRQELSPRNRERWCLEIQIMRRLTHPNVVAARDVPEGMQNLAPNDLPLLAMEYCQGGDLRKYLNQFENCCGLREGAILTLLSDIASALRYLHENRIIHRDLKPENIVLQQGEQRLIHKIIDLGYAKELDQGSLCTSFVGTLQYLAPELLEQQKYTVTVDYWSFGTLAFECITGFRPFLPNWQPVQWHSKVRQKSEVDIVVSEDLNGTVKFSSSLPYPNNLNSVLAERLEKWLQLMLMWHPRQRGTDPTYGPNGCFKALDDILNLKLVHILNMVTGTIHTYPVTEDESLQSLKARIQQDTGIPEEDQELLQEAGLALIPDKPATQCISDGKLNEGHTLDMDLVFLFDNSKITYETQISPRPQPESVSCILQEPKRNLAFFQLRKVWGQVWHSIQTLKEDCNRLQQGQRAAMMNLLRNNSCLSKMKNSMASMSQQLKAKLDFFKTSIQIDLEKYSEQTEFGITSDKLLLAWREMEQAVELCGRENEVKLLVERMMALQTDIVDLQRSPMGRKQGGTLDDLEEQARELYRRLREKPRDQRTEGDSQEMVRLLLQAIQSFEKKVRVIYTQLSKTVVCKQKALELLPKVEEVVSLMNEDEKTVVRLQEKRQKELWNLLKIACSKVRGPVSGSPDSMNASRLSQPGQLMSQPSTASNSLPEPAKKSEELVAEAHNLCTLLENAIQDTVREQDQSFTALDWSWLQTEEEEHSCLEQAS

[3] = target: Focal adhesion kinase 1 (Homo sapiens) (UniProt Q05397); assay: Inhibition of FAK at 5 to 10 uM
Chain of Focal adhesion kinase 1 (Homo sapiens) (Q05397 2-1052 limits assumed): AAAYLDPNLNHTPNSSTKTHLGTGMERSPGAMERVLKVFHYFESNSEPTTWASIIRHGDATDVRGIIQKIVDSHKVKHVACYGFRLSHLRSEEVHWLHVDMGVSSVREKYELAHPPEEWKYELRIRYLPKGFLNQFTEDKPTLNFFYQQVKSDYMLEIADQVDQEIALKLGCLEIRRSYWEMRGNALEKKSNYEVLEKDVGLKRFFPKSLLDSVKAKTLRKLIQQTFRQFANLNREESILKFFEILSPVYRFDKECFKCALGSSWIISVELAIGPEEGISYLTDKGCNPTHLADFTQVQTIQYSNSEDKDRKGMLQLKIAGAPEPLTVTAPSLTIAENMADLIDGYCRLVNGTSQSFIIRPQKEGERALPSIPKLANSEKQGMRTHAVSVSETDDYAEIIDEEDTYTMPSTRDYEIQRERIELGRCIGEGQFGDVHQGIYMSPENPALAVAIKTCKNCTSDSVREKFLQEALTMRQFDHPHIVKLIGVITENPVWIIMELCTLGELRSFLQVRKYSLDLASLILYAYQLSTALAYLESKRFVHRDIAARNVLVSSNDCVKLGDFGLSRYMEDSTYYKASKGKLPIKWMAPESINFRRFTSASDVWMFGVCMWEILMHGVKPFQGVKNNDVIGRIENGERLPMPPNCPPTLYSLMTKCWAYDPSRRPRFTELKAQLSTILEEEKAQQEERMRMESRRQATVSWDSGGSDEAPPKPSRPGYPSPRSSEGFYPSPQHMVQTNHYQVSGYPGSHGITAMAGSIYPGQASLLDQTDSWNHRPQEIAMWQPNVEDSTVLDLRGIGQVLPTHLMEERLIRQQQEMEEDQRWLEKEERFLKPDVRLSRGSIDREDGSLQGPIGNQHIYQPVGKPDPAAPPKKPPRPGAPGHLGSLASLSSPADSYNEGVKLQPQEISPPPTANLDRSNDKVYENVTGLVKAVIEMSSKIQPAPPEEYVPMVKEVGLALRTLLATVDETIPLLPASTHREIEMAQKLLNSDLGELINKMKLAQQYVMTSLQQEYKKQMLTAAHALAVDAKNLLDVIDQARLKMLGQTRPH

[4] = target: Ribosomal protein S6 kinase alpha-1 (Homo sapiens) (UniProt Q15418); assay: Inhibition of RPS6KA1 at 5 to 10 uM
[5] = target: Insulin-like growth factor 1 receptor (Homo sapiens) (UniProt P08069); assay: Inhibition of IGF1-R at 5 to 10 uM
[6] = target: Serine/threonine-protein kinase PAK 1 (Homo sapiens) (UniProt Q13153); assay: Inhibition of PAK1 at 5 to 10 uM
Chain of Serine/threonine-protein kinase PAK 1 (Homo sapiens) (Q13153 whole entry): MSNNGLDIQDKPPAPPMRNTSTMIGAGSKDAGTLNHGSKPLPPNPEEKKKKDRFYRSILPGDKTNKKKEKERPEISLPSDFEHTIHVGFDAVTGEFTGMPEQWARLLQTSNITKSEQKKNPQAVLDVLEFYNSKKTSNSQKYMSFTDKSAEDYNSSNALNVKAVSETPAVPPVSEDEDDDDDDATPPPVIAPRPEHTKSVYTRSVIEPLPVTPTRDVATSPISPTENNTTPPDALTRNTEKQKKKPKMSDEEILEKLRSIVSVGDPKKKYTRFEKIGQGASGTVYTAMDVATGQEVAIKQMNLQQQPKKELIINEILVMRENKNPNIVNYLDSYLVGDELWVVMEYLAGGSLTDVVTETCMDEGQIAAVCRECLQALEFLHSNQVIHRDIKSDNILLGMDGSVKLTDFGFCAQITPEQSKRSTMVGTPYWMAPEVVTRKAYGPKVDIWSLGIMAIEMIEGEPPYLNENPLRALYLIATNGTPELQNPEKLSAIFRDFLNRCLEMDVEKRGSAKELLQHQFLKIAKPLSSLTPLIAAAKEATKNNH

[7] = target: Serine/threonine-protein kinase mTOR (Homo sapiens, UniProt P42345); assay: Inhibition of mTOR
Summary of the method: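 mTOR (FRAP1) kinase assay using GFP-4E-BP1 substrate and a Tb-labelled anti-phospho-4E-BP1 (Thr46) antibody in a TR-FRET format, under the manufacturer's conditions; averages of two independent experiments run in duplicate.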

[8] = Inhibition of PDGFR at 5 to 10 uM
[9] = target: Casein kinase I isoform alpha (Homo sapiens) (UniProt P48729); assay: Inhibition of CK1alpha1 at 5 to 10 uM
Chain of Casein kinase I isoform alpha (Homo sapiens) (P48729 2-337 limits assumed): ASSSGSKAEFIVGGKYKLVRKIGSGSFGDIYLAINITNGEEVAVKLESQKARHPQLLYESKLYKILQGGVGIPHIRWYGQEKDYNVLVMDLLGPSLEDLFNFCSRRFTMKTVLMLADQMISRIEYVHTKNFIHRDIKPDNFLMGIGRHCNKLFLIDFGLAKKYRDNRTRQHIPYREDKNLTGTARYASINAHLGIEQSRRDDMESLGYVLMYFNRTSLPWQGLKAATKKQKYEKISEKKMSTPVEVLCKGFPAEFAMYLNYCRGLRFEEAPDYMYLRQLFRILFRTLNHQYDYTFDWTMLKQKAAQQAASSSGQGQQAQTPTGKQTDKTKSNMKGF

[10] = target: Hepatocyte growth factor receptor (Homo sapiens) (UniProt P08581); assay: Inhibition of MET at 5 to 10 uM
[11] = target: T3, Serine/threonine-protein kinase Sgk1 (Homo sapiens) (UniProt O00141); assay: Inhibition of SGK1 at 5 to 10 uM
T3 sequence (whole entry): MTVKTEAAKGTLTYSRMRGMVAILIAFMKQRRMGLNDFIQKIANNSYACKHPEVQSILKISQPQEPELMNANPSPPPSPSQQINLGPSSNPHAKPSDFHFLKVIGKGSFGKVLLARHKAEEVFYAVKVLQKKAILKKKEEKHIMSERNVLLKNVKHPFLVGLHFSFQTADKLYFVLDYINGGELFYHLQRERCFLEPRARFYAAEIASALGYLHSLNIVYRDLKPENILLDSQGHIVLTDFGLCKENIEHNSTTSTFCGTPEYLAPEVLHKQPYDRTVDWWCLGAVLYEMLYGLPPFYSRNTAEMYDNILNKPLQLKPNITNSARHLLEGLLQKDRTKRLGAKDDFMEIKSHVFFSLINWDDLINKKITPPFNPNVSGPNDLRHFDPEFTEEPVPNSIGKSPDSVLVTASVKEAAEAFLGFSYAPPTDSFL

[12] = target: Fibroblast growth factor receptor 1 (Homo sapiens) (UniProt P11362); assay: Inhibition of FGF-R1 at 5 to 10 uM
[13] = target: T4, PI3-kinase p110-alpha/p85-alpha (Homo sapiens, UniProt P42336); assay: Inhibition of human PI3K p110alpha/p85alpha; assay type: protein-complex assay; settings: read-out: Ki(app)
[14] = target: Phosphatidylinositol 4,5-bisphosphate 3-kinase catalytic subunit gamma isoform (Homo sapiens, UniProt P48736); assay: Inhibition of human PI3K p110gamma; settings: read-out: Ki(app)
Chain of Phosphatidylinositol 4,5-bisphosphate 3-kinase catalytic subunit gamma isoform (P48736 whole entry, canonical isoform): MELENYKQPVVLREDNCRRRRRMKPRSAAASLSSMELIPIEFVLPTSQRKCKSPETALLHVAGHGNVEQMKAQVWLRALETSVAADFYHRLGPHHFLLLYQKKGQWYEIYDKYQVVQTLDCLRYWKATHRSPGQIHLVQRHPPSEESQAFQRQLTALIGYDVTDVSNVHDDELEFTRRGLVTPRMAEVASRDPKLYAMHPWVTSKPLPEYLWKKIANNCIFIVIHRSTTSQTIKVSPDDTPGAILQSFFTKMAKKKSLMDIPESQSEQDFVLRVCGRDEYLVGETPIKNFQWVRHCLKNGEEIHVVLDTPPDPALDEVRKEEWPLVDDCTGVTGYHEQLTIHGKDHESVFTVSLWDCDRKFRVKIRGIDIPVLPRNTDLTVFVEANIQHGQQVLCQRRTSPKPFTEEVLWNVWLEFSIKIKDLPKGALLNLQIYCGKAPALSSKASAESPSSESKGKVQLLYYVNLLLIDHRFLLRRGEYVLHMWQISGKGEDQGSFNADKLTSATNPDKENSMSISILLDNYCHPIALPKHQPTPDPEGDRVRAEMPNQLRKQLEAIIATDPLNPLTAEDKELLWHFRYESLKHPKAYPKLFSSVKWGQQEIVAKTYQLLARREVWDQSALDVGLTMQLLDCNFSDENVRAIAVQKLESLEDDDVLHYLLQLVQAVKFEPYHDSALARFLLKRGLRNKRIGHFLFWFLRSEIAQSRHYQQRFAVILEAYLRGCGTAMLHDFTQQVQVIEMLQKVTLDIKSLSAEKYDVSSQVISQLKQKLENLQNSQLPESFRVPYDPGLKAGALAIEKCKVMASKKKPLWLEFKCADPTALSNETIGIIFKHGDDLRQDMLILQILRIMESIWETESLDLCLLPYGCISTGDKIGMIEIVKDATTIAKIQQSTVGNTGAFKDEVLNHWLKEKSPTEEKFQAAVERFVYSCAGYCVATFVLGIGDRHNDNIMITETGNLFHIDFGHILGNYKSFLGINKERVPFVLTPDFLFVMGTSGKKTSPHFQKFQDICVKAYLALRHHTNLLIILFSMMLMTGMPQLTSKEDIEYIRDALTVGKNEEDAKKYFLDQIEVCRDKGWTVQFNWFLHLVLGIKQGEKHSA

[15] = target: Mitogen-activated protein kinase 8 (Homo sapiens) (UniProt P45983); assay: Inhibition of JNK1 at 5 to 10 uM
Chain of Mitogen-activated protein kinase 8 (Homo sapiens) (P45983 whole entry): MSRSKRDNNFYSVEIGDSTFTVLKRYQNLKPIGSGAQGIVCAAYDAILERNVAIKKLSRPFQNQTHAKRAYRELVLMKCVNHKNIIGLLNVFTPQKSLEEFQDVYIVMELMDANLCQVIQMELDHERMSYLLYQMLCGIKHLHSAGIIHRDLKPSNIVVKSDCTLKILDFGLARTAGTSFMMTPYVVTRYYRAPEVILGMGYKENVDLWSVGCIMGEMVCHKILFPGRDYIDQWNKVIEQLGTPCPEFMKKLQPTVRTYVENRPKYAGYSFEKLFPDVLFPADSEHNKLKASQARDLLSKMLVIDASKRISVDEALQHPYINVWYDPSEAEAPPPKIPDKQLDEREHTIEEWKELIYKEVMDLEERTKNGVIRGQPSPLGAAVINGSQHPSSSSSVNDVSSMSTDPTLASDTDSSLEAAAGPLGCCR

[16] = target: RAC-alpha serine/threonine-protein kinase (Homo sapiens) (UniProt P31749); assay: Inhibition of AKT1 at 5 to 10 uM
Chain of RAC-alpha serine/threonine-protein kinase (Homo sapiens) (P31749 whole entry): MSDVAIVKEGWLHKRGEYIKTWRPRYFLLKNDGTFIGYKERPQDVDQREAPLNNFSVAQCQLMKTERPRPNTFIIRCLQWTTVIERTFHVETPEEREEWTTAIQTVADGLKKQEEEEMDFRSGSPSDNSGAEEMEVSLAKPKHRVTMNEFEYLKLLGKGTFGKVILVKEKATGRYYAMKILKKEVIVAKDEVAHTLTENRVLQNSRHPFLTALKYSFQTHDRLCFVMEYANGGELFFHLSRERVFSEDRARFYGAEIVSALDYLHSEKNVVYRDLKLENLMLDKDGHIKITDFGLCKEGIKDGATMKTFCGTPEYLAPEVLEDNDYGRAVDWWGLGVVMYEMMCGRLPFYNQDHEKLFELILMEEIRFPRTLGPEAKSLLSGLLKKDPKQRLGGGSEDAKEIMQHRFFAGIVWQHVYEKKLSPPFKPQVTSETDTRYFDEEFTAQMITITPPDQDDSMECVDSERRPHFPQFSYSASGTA

[17] = target: Dual specificity tyrosine-phosphorylation-regulated kinase 1A (Homo sapiens) (UniProt Q13627); assay: Inhibition of DYRK1A at 5 to 10 uM
[18] = target: T4, PI3-kinase p110-alpha/p85-alpha; assay: Inhibition of PI3K p110alpha/p85alpha-mediated AKT1 phosphorylation at Ser473 in human U2OS cells; assay type: cell-based
Summary of the method: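 Endogenous phospho-Akt1 (Ser473) measured in U2OS osteosarcoma cells kept in 0.1% FBS and then serum-stimulated; read-out by cell-based ELISA with femto chemiluminescent substrate.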

[19] = target: Tyrosine-protein kinase JAK2 (Homo sapiens) (UniProt O60674); assay: Inhibition of JAK2 at 5 to 10 uM
Chain of Tyrosine-protein kinase JAK2 (Homo sapiens) (O60674 whole entry): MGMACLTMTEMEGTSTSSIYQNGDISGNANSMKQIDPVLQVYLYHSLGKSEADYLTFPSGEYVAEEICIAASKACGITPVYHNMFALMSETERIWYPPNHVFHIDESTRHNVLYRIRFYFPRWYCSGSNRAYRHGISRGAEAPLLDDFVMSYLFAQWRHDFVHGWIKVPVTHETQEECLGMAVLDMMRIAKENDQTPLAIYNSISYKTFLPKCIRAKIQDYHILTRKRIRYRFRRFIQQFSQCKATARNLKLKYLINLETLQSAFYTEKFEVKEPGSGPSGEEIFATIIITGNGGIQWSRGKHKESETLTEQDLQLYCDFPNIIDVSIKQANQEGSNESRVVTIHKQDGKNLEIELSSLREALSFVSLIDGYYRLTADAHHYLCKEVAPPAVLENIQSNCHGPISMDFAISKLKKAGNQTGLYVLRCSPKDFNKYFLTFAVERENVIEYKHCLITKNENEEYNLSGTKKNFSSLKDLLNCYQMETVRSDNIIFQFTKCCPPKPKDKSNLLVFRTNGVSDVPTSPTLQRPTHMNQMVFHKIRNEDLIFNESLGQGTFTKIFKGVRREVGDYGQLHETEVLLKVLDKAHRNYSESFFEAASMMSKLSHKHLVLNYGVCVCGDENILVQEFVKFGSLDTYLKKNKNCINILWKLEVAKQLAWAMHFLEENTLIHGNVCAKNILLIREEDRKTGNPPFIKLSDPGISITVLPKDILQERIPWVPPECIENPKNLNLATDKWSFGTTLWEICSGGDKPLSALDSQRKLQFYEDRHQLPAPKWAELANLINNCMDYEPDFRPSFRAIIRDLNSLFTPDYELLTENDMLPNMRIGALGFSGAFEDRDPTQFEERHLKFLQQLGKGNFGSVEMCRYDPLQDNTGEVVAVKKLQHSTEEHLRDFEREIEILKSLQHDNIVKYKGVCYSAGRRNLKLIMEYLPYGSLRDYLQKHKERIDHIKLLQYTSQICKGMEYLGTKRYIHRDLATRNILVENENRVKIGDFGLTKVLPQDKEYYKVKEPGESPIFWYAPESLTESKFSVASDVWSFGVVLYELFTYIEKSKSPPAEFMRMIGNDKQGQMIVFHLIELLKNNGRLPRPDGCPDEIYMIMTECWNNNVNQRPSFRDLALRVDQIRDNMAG

[20] = target: Mast/stem cell growth factor receptor Kit (Homo sapiens) (UniProt P10721); assay: Inhibition of KIT at 5 to 10 uM

## CN(C)CCCNC(=O)c1cn2cc(-c3cccc4[nH]ncc34)nc(N3CCOCC3)c2n1
[1]
  inhibition: < 50%
[2]
  inhibition: < 50%
[3]
  inhibition: 50%
[4]
  inhibition: < 50%
[5]
  inhibition: < 50%
[6]
  inhibition: < 50%
[7]
  IC50: > 10000 nM
[8]
  inhibition: < 50%
[9]
  inhibition: < 50%
[10]
  inhibition: < 50%
[11]
  inhibition: < 50%
[12]
  inhibition: < 50%
[13]
  Ki: 44 nM
[14]
  Ki: > 500 nM
[15]
  inhibition: < 50%
[16]
  inhibition: 50%
[17]
  inhibition: < 50%
[18]
  EC50: 429 nM
[19]
  inhibition: < 50%
[20]
  inhibition: < 50%

## CNC(=O)c1cn2cc(-c3cccc4[nH]ncc34)nc(N3CCOCC3)c2n1
[1]
  inhibition: < 50%
[2]
  inhibition: < 50%
[3]
  inhibition: 50%
[4]
  inhibition: < 50%
[5]
  inhibition: < 50%
[6]
  inhibition: < 50%
[7]
  IC50: > 10000 nM
[8]
  inhibition: < 50%
[9]
  inhibition: < 50%
[10]
  inhibition: < 50%
[11]
  inhibition: < 50%
[12]
  inhibition: < 50%
[13]
  Ki: 102 nM
[14]
  Ki: > 500 nM
[15]
  inhibition: < 50%
[16]
  inhibition: 50%
[17]
  inhibition: < 50%
[18]
  EC50: 600 nM
[19]
  inhibition: < 50%
[20]
  inhibition: < 50%

## CS(=O)(=O)N1CCN(Cc2cn3c(Cl)c(-c4cccc5[nH]ncc45)nc(N4CCOCC4)c3n2)CC1
[1]
  inhibition: < 50%
[2]
  inhibition: < 50%
[3]
  inhibition: 50%
[4]
  inhibition: < 50%
[5]
  inhibition: < 50%
[6]
  inhibition: < 50%
[7]
  IC50: > 10000 nM
[8]
  inhibition: < 50%
[9]
  inhibition: < 50%
[10]
  inhibition: < 50%
[11]
  inhibition: < 50%
[12]
  inhibition: < 50%
[13]
  Ki: 210 nM
[14]
  Ki: > 500 nM
[15]
  inhibition: < 50%
[16]
  inhibition: 50%
[17]
  inhibition: < 50%
[18]
  EC50: 495 nM
[19]
  inhibition: < 50%
[20]
  inhibition: < 50%

## CS(=O)(=O)N1CCN(Cc2nc3c(N4CCOCC4)nc(-c4cccc5[nH]ncc45)cn3c2Br)CC1
[1]
  inhibition: < 50%
[2]
  inhibition: < 50%
[3]
  inhibition: 50%
[4]
  inhibition: < 50%
[5]
  inhibition: < 50%
[6]
  inhibition: < 50%
[7]
  IC50: > 10000 nM
[8]
  inhibition: < 50%
[9]
  inhibition: < 50%
[10]
  inhibition: < 50%
[11]
  inhibition: < 50%
[12]
  inhibition: < 50%
[13]
  Ki: 86 nM
[14]
  Ki: > 500 nM
[15]
  inhibition: < 50%
[16]
  inhibition: 50%
[17]
  inhibition: < 50%
[18]
  EC50: 208 nM
[19]
  inhibition: < 50%
[20]
  inhibition: < 50%

## O=C(NCCN1CCOCC1)c1cn2cc(-c3cccc4[nH]ncc34)nc(N3CCOCC3)c2n1
[1]
  inhibition: < 50%
[2]
  inhibition: < 50%
[3]
  inhibition: 50%
[4]
  inhibition: < 50%
[5]
  inhibition: < 50%
[6]
  inhibition: < 50%
[7]
  IC50: > 10000 nM
[8]
  inhibition: < 50%
[9]
  inhibition: < 50%
[10]
  inhibition: < 50%
[11]
  inhibition: < 50%
[12]
  inhibition: < 50%
[13]
  Ki: 65 nM
[14]
  Ki: > 500 nM
[15]
  inhibition: < 50%
[16]
  inhibition: 50%
[17]
  inhibition: < 50%
[18]
  EC50: 452 nM
[19]
  inhibition: < 50%
[20]
  inhibition: < 50%

## CS(=O)(=O)N1CCN(Cc2cn3c(C#N)c(-c4cccc5[nH]ncc45)nc(N4CCOCC4)c3n2)CC1
[1]
  inhibition: < 50%
[2]
  inhibition: < 50%
[3]
  inhibition: 50%
[4]
  inhibition: < 50%
[5]
  inhibition: < 50%
[6]
  inhibition: < 50%
[7]
  IC50: > 10000 nM
[8]
  inhibition: < 50%
[9]
  inhibition: < 50%
[10]
  inhibition: < 50%
[11]
  inhibition: < 50%
[12]
  inhibition: < 50%
[13]
  Ki: 410 nM
[14]
  Ki: > 500 nM
[15]
  inhibition: < 50%
[16]
  inhibition: 50%
[17]
  inhibition: < 50%
[18]
  EC50: 203 nM
[19]
  inhibition: < 50%
[20]
  inhibition: < 50%

## COCCCNC(=O)c1cn2cc(-c3cccc4[nH]ncc34)nc(N3CCOCC3)c2n1
[1]
  inhibition: < 50%
[2]
  inhibition: < 50%
[3]
  inhibition: 50%
[4]
  inhibition: < 50%
[5]
  inhibition: < 50%
[6]
  inhibition: < 50%
[7]
  IC50: > 10000 nM
[8]
  inhibition: < 50%
[9]
  inhibition: < 50%
[10]
  inhibition: < 50%
[11]
  inhibition: < 50%
[12]
  inhibition: < 50%
[13]
  Ki: 60 nM
[14]
  Ki: > 500 nM
[15]
  inhibition: < 50%
[16]
  inhibition: 50%
[17]
  inhibition: < 50%
[18]
  EC50: 114 nM
[19]
  inhibition: < 50%
[20]
  inhibition: < 50%

## CS(=O)(=O)N1CCN(Cc2cn3cc(-c4cccc5[nH]ncc45)nc(N4CCOCC4)c3n2)CC1
[1]
  inhibition: < 50%
[2]
  inhibition: < 50%
[3]
  inhibition: 50%
[4]
  inhibition: < 50%
[5]
  inhibition: < 50%
[6]
  inhibition: < 50%
[7]
  IC50: > 10000 nM
[8]
  inhibition: < 50%
[9]
  inhibition: < 50%
[10]
  inhibition: < 50%
[11]
  inhibition: < 50%
[12]
  inhibition: < 50%
[14]
  Ki: > 500 nM
[15]
  inhibition: < 50%
[16]
  inhibition: < 50%
[17]
  inhibition: < 50%
[19]
  inhibition: < 50%
[20]
  inhibition: < 50%
